From PubChem BioAssay
C2C12 statin: suppressors of statin myotoxicity in C2C12 myotubes, primary screen, cell-based, single point, plate reader. C2C12 myotubes + simvastatin, ATP luminescence, 48 h; scaled: DMSO 0, geranylgeraniol control 100. rescue of ATP level, % at 7.49 µM. 0.78% of 330,000 active. AID 602340, 2012;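 active = mean ATP rescue above about 67%, or every replicate alone reaching that limit, limit read from the data, passing the limit was not always enough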;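 note: myotubes were challenged with 10 µM simvastatin during compound exposure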
SUMO Mot1 rescue: yeast Mot1-301 growth rescue at high temperature, primary screen, SUMOylation pathway inhibitor project, S. cerevisiae, ATP luminescence, 38.5C; S. cerevisiae Mot1-301 growth rescue; percent above DMSO median, 100 means doubled; growth rescue, % at 18.8 µM; 1% of 320,000 active; AID 2716, 2010;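 active = every valid replicate shows activation above 250% relative to neutral control wells; inactive = the rest, any valid replicate at or below 250%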
Efflux pump inh: inhibitors of Candida efflux pumps in yeast, primary screen, S. cerevisiae, Nile Red, multiplex. S. cerevisiae Candida pump triplex. inhibition, % at 10 µM. 0.44% of 330,000 active;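 active = plate passing quality check with inhibition over a set limit, or well fluorescence over plate mean plus 4 SD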;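 note: Nile Red retained in pooled yeast measured as flow cytometry median fluorescence; higher means more Nile Red kept so more efflux inhibition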
Cneo AK release: Cryptococcus neoformans cell lysis inducers, primary screen, AK release luminescence, single concentration; C. neoformans lysis, adenylate kinase release luminescence, 4 h; normalised: neutral wells 0, clomiphene wells 100; 0.2% of 360,000 active; AID 651654, 2012; lysis activity, % at 15 µM;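 active = mean lysis activity across replicates of at least 80%, whatever share of replicates individually reach that level; inactive = mean lysis activity below 80%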
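Material – Cryptococcus neoformans yeast cells · Quantity – 5 × 10^6 yeast cells/mL · Buffer or medium – YPD medium · Compound – single dose · Timing – 4 h static compound exposure, 37 °C, read 1 h post-reagent · Signal – adenylate kinase release luminescence · Read-out basis – lysis from increased AK signal · Benchmarks – Clomiphene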
Mot1 SUMO dose: growth restoration of Mot1-301 yeast on galactose, dose response, SUMO pathway inhibitor project, whole organism, S. cerevisiae, ATP luminescence, cherry-picked samples; shares compounds with SUMO Mot1 rescue; S. cerevisiae Mot1-301 galactose growth, 24 h; -100 = growth of slx-deleted rescue strain; growth activity, percent, % at 42 µM; 2,300 tested, under 10 active;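 active = Signal drops as the depositor expects, and the fitted half-maximal dose is no more than ten times the top valid tested dose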;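 note: more negative values mean stronger growth rescue toward the control strain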
A number is an active result. Hits are enriched below; roughly 1.8% of the tested compounds scored in any of these assays.

CS(=O)(=O)N(CC(=O)Nc1ccccc1C(=O)N1CCCC1)c1ccc2c(c1)OCO2 was read as SUMO Mot1 rescue 822.0, Efflux pump inh inactive and Mot1 SUMO dose inactive.
`CN(C/C=C/c1ccccc1[N+](=O)[O-])Cc1ccccc1` gave C2C12 statin inactive, SUMO Mot1 rescue 372, Efflux pump inh inactive, Cneo AK release inactive and Mot1 SUMO dose inactive.
Cc1c(N=Cc2cc(Br)cc(Br)c2O)cccc1C(=O)O was read as SUMO Mot1 rescue 919, Efflux pump inh inactive and Mot1 SUMO dose inactive.
`CN(c1ccc(O)cc1)c1nc(-c2cccs2)cs1` gave SUMO Mot1 rescue inactive and Efflux pump inh inactive.
Screening CC(C)C[C@@H](CO)N1CCN(Cc2ccc(Br)cc2)CCC1=O returned C2C12 statin inactive, SUMO Mot1 rescue inactive, Efflux pump inh inactive and Cneo AK release inactive.
`COc1ccc(-c2ccc3n(c2=O)C[C@H]2[C@H](CO)[C@@H](C(=O)N4CCN(C)CC4)N[C@@H]32)cc1` gave C2C12 statin inactive and Cneo AK release inactive.
CCOc1cc(/C=N/NC(=O)C(=O)N/N=C/c2ccc(O)c(OCC)c2)ccc1O was read as C2C12 statin inactive, SUMO Mot1 rescue 768, Efflux pump inh inactive, Cneo AK release inactive and Mot1 SUMO dose inactive.
Screening COc1cc(CNn2nnnc2N)ccc1OCC(=O)NC(C)(C)C returned C2C12 statin inactive, Efflux pump inh inactive and Cneo AK release inactive.
C[C@@H]1CCCCO[C@@H](CN(C)Cc2ccncc2)[C@@H](C)CN([C@@H](C)CO)C(=O)c2cc(NC(=O)NC3CCCCC3)ccc2O1 was read as C2C12 statin inactive and Cneo AK release inactive.
COc1ccc2c(c1)[C@H]1[C@H](CO2)[C@H](c2ccccc2)[C@]2(C)C(=O)Nc3ccccc3C(=O)N12 was read as C2C12 statin inactive, SUMO Mot1 rescue inactive, Efflux pump inh inactive and Cneo AK release inactive.
Screening C[C@@H]1CCCCO[C@H](CN(C)C(=O)Nc2cccc3ccccc23)[C@@H](C)CN([C@H](C)CO)C(=O)c2cc(NS(=O)(=O)c3ccc(Cl)cc3)ccc2O1 returned C2C12 statin inactive and Cneo AK release inactive.
Screening COc1ccc(Cn2nnnc2C(CC(C)C)N2CCN(c3ccccc3)CC2)cc1 (centres undefined) returned C2C12 statin inactive, SUMO Mot1 rescue inactive, Efflux pump inh inactive and Cneo AK release inactive.
c1ccc2c(c1)[nH]c1c(N3CCN(C4CCCCC4)CC3)ncnc12 was read as C2C12 statin inactive, SUMO Mot1 rescue 739.1, Efflux pump inh inactive, Cneo AK release inactive and Mot1 SUMO dose inactive.
For O=C(c1ccccc1Cl)N1CCC(O)(c2cccnc2)CC1 the results were SUMO Mot1 rescue inactive and Efflux pump inh inactive.
For Cn1cnc(S(=O)(=O)N2C[C@H](O)COC[C@@H]3O[C@H](CC(=O)NC4CCC4)CC[C@H]32)c1 the results were C2C12 statin inactive and Cneo AK release inactive.
For c1ccc(OCCCc2nc(-c3cccnc3)no2)cc1 the results were C2C12 statin inactive, SUMO Mot1 rescue 456, Efflux pump inh inactive, Cneo AK release inactive and Mot1 SUMO dose inactive.
For CC1(NC(=S)NCCO)CCS(=O)(=O)C1 (centres undefined) the results were SUMO Mot1 rescue inactive and Efflux pump inh inactive.
CCOCCCNC(=O)C(c1ccc(OC)cc1)N(Cc1cccs1)C(=O)c1ccccn1 (centres undefined) was read as C2C12 statin inactive, SUMO Mot1 rescue 522, Efflux pump inh inactive, Cneo AK release inactive and Mot1 SUMO dose inactive.
O=C(CSc1cccc[n+]1[O-])N1CCc2ccccc21 was read as C2C12 statin inactive, SUMO Mot1 rescue 898.4, Efflux pump inh inactive, Cneo AK release inactive and Mot1 SUMO dose inactive.
`CCO[C@@H]1OC(C(=O)N2CCN(Cc3ccccc3)CC2)=C[C@H](c2csc3ccccc23)[C@H]1CCCO` gave C2C12 statin inactive, SUMO Mot1 rescue inactive, Efflux pump inh inactive and Cneo AK release inactive.
`CCOC(=O)C1CCCN(C(=O)c2ccc3oc(CCc4ccccc4)nc3c2)C1` (centres undefined) gave C2C12 statin inactive, SUMO Mot1 rescue inactive, Efflux pump inh inactive and Cneo AK release inactive.
O=C(O)/C=C\C(=O)NC1CCCCC1 was read as SUMO Mot1 rescue 509.1, Efflux pump inh inactive and Mot1 SUMO dose inactive.
For O=C(NCC(c1cccs1)N1CCOCC1)c1ccccc1NS(=O)(=O)c1ccc(Cl)c([N+](=O)[O-])c1 (centres undefined) the results were SUMO Mot1 rescue inactive and Efflux pump inh inactive.
Screening CCOc1ccc(N(C(C)C(=O)NC(C)CC)S(C)(=O)=O)cc1 (centres undefined) returned C2C12 statin inactive, SUMO Mot1 rescue 397, Efflux pump inh inactive, Cneo AK release inactive and Mot1 SUMO dose inactive.
For COc1ccc(N2CCN(C(=O)Cn3nnc(-c4ccc(OC)c(OC)c4)n3)CC2)cc1 the results were C2C12 statin inactive, SUMO Mot1 rescue 385.1, Efflux pump inh inactive, Cneo AK release inactive and Mot1 SUMO dose inactive.
CC1(C)Cc2c(C#N)c(SCCO)nc(N3CCOCC3)c2CO1 was read as C2C12 statin inactive, SUMO Mot1 rescue inactive, Efflux pump inh inactive and Cneo AK release inactive.
Screening Cc1ccc(-c2csc(C3=C(O)CN(NC(=O)c4ccco4)C3=N)n2)cc1 returned SUMO Mot1 rescue 375, Efflux pump inh inactive and Mot1 SUMO dose inactive.
`CS(=O)(=O)N(CC(=O)NCCSCc1ccccc1)c1ccc2c(c1)OCO2` gave SUMO Mot1 rescue active, Efflux pump inh inactive and Mot1 SUMO dose inactive.
COc1ccc(NC(=O)CN(C)C(=O)c2cc(C)on2)cc1 was read as C2C12 statin inactive, SUMO Mot1 rescue 678, Efflux pump inh inactive, Cneo AK release inactive and Mot1 SUMO dose inactive.
O=C(CSc1nc2ccccc2c(=O)n1-c1ccc(F)cc1)Nc1ccc(N2CCOCC2)cc1 was read as SUMO Mot1 rescue inactive and Efflux pump inh inactive.
For CC(NC(=O)C1CCCCC1)C(=O)NC1=NCCS1 (centres undefined) the results were SUMO Mot1 rescue 566, Efflux pump inh inactive and Mot1 SUMO dose inactive.
Screening Nc1cc(-c2ccc(Cl)cc2)nn1S(=O)(=O)c1ccc(Cl)cc1 returned SUMO Mot1 rescue 545, Efflux pump inh inactive, Cneo AK release inactive and Mot1 SUMO dose inactive.
For Cc1ccc(-c2nc3c(=O)n(-c4ccccc4)c4c(c(=O)n(C)c(=O)n4C)c3o2)cc1 the results were SUMO Mot1 rescue 796, Efflux pump inh inactive, Cneo AK release inactive and Mot1 SUMO dose inactive.
Screening Cc1ccc(CNC(=O)CCS(=O)(=O)c2ccc(Br)s2)o1 returned C2C12 statin inactive, SUMO Mot1 rescue inactive, Efflux pump inh inactive and Cneo AK release inactive.
CCSc1nc(C2CC2)cc(-c2cccs2)c1C#N was read as C2C12 statin inactive, SUMO Mot1 rescue inactive, Efflux pump inh inactive and Cneo AK release inactive.
C[C@@H]1CN([C@H](C)CO)S(=O)(=O)c2ccc(C#Cc3ccccn3)cc2O[C@@H]1CN(C)Cc1ccccc1 was read as C2C12 statin inactive and Cneo AK release inactive.
`Cn1c(=O)c2c(nc(N/N=C/c3ccc(OC(=O)c4ccco4)cc3)n2Cc2ccccc2Cl)n(C)c1=O` gave C2C12 statin inactive, SUMO Mot1 rescue active, Efflux pump inh inactive, Cneo AK release inactive and Mot1 SUMO dose inactive.
